The source made the active and inactive calls.
How the values were obtained:
[1] = biological target: 5-hydroxytryptamine receptor 1A (Homo sapiens) (UniProt P08908); assay: Displacement of [3H]-8-OH-DPAT from human recombinant 5HT1A receptor expressed in stable CHO cells at 10 uM incubated for 90 mins by microbeta scintillation counting method; format: cell-based
Summary of the method: (§1)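 Primary radioligand binding screen run by the NIMH Psychoactive Drug Screening Program, with one test level of 10 μM. The read-out was inhibition of radioligand binding at each receptor.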

[2] = biological target: 5-hydroxytryptamine receptor 1B (Homo sapiens) (UniProt P28222); assay: Displacement of [3H]-5-CT from human recombinant 5HT1B receptor expressed in stable HEK cells at 10 uM incubated for 90 mins by microbeta scintillation counting method; format: cell-based; summary of the method: as §1
5-hydroxytryptamine receptor 1B (Homo sapiens), sequence (P28222 whole entry): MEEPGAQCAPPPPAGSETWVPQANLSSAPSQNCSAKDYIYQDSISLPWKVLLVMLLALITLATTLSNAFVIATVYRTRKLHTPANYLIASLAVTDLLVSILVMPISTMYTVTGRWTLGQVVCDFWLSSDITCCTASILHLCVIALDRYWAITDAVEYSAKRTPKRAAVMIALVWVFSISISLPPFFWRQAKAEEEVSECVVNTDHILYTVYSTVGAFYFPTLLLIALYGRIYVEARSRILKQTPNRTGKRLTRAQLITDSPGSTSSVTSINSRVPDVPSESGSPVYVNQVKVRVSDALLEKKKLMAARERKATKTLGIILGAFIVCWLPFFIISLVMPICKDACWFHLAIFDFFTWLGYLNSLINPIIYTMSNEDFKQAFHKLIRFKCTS

[3] = biological target: 5-hydroxytryptamine receptor 1E (Homo sapiens) (UniProt P28566); assay: Displacement of [3H]-5-HT from human recombinant 5HT1E receptor expressed in stable HEK cells at 10 uM incubated for 90 mins by microbeta scintillation counting method; format: cell-based; summary of the method: as §1
5-hydroxytryptamine receptor 1E (Homo sapiens), sequence (P28566 whole entry): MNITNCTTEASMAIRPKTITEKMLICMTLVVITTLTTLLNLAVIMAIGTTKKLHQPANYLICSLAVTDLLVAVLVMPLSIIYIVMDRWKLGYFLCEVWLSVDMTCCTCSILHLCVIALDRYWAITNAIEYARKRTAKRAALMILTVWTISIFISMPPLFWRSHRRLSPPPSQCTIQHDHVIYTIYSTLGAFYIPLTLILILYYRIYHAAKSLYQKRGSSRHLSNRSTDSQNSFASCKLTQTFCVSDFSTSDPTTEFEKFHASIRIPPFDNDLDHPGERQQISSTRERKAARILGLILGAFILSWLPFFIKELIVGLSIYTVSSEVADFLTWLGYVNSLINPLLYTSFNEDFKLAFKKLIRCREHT

[4] = organism: Rattus norvegicus; assay: Displacement of [3H]-Flunitrazepam from BZP receptor in rat brain at 10 uM incubated for 90 mins by microbeta scintillation counting method; format: tissue-based; summary of the method: as §1
[5] = biological target: D(1A) dopamine receptor (Homo sapiens) (UniProt P21728); assay: Displacement of [3H]-SCH23390 from human recombinant dopamine D1 receptor expressed in HEKT cells incubated for 90 mins by microbeta scintillation counting method; format: cell-based
D(1A) dopamine receptor (Homo sapiens), sequence (P21728 whole entry): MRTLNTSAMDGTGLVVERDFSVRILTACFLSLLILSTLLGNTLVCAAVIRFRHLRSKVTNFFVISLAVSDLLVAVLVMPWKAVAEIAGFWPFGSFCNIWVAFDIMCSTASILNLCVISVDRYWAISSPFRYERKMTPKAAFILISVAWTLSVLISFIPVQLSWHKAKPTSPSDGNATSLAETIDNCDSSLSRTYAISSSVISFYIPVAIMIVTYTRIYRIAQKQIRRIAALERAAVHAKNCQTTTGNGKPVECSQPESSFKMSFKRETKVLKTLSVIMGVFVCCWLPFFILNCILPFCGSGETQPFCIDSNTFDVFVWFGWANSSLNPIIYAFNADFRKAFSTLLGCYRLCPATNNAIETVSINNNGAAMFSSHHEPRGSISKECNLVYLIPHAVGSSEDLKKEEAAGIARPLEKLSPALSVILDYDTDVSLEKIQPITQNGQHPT

[6] = biological target: D(3) dopamine receptor (Homo sapiens) (UniProt P35462); assay: Displacement of [3H]-N-methylspiperone from human recombinant dopamine D3 receptor expressed in HEKT cells incubated for 90 mins by microbeta scintillation counting method; format: cell-based
D(3) dopamine receptor (Homo sapiens), sequence (P35462 whole entry): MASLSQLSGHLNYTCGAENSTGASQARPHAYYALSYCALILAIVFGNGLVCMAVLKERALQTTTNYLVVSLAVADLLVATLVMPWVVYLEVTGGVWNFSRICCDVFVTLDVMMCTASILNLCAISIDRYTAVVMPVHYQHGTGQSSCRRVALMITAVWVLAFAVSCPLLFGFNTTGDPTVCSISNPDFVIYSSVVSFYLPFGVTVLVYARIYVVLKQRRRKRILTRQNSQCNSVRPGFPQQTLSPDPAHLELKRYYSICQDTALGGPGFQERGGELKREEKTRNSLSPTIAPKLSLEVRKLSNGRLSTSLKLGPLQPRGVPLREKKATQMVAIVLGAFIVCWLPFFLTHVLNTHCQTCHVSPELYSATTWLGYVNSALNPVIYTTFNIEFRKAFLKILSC

[7] = biological target: GABA-A receptor; anion channel (Rattus norvegicus) (UniProt O09028+P15431+P18506+P18508+P19969+P20236+P23574+P23576+P28471+P28473+P30191+P62813+P63079+P63138+Q91ZM7+Q9ES14); assay: Displacement of [3H]-Muscimol from GABAA receptor in rat brain incubated for 90 mins by microbeta scintillation counting method; format: tissue-based
[8] = biological target: Histamine H2 receptor (Homo sapiens) (UniProt P25021); assay: Displacement of [125I]-Iodoaminopotentidine from human recombinant histamine H2 receptor expressed in stable HEK cells incubated for 90 mins by microbeta scintillation counting method; format: cell-based
Histamine H2 receptor (Homo sapiens), sequence (P25021 whole entry): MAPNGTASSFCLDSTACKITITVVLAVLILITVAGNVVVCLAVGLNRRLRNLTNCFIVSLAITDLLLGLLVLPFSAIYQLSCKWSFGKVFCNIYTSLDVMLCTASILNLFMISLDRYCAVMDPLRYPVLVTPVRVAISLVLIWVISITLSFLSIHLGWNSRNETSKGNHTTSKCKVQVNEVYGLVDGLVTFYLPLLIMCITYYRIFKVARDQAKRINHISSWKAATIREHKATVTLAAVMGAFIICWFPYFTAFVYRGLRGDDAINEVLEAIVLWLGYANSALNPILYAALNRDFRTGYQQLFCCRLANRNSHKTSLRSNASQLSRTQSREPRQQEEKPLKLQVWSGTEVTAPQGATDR

[9] = biological target: Histamine H3 receptor (Homo sapiens) (UniProt Q9Y5N1); assay: Displacement of [3H]-alpha-methylhistamine from human recombinant histamine H3 receptor expressed in Flp-In HEK cells incubated for 90 mins by microbeta scintillation counting method; format: cell-based
Histamine H3 receptor (Homo sapiens), sequence (Q9Y5N1 whole entry): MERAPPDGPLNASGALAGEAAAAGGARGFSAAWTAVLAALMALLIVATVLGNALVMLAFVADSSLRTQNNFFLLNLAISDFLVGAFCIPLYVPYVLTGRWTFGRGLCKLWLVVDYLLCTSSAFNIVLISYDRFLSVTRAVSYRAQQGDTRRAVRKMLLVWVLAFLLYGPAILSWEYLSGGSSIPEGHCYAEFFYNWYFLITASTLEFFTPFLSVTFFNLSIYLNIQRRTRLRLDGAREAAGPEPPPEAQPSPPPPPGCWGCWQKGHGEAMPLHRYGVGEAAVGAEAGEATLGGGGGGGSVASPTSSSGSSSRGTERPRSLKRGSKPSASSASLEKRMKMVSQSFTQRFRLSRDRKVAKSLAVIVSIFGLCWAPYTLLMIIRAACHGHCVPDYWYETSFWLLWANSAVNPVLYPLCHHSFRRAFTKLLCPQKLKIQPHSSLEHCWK

[10] = biological target: Muscarinic acetylcholine receptor M4 (Homo sapiens) (UniProt P08173); assay: Displacement of [3H]-QNB/[3H]-NMS from human recombinant muscarinic acetylcholine M4 receptor expressed in stable CHO cells incubated for 90 mins by microbeta scintillation counting method; format: cell-based
Muscarinic acetylcholine receptor M4 (Homo sapiens), sequence (P08173 whole entry): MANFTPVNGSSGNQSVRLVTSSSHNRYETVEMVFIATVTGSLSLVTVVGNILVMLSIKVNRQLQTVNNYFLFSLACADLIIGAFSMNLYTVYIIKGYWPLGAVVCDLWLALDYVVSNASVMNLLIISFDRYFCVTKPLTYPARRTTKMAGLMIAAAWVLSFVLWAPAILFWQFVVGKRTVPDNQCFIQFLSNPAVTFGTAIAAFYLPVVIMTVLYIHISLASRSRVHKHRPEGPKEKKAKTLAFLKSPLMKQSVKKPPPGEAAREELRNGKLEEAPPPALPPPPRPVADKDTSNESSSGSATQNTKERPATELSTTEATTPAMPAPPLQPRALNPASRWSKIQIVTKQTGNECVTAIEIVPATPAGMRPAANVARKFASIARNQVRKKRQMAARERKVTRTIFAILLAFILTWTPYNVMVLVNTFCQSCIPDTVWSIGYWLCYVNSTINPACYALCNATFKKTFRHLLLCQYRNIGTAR

[11] = organism: Rattus norvegicus; assay: Displacement of [3H]-PK11195 from PBR in rat brain incubated for 90 mins by microbeta scintillation counting method; format: tissue-based
[12] = biological target: Sigma intracellular receptor 2 (Homo sapiens) (UniProt Q5BJF2); assay: Displacement of [3H]-[…] from human recombinant sigma2 receptor expressed in HEKT cells incubated for 90 mins by microbeta scintillation counting method; format: cell-based
Sigma intracellular receptor 2 (Homo sapiens), sequence (Q5BJF2 whole entry): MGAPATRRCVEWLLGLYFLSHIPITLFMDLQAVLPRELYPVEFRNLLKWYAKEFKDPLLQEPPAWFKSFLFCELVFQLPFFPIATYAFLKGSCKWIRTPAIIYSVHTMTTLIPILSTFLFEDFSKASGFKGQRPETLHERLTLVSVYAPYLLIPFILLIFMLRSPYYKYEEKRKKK

Measured: inhibition

5-hydroxytryptamine receptor 1A (Homo sapiens), sequence (P08908 whole entry): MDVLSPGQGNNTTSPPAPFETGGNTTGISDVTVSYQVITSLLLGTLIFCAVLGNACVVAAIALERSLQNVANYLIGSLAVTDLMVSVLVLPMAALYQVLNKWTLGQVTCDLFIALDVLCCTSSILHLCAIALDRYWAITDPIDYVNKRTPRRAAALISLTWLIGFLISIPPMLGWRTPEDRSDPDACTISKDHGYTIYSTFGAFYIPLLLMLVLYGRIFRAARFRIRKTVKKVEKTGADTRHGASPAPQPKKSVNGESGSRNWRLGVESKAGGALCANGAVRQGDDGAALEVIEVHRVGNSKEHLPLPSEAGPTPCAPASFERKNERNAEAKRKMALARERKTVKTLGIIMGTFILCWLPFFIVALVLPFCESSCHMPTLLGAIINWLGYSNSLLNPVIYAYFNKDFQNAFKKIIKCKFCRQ

Cn1c2cccc(=O)c-2nc2ccccc21 [PYOCYANIN]
inactive: all assays above
